# Assays:
# Ileum [1] = assay: Biodistribution in 15 mg/kg unlabeled 6,7-dimethoxy-2-(3-(5-methoxy-3,4-dihydronaphthalen-1(2H)-ylidene)propyl)-1,2,3,4-tetrahydroisoquinoline pretreated Wistar rat ileum at 13+/-2 MBq, iv after 80 mins; format: ADME, organism-based; set-up: dose 15 mg/kg, route intravenous; conditions: in vivo
# Outline: (§1)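 Male Wistar rats given saline or unlabeled compound via tail vein: 15 mg/kg, dissolved at 10 mg/mL in saline with 35% ethanol. [11C] tracer (8-15 MBq) then given via penile vein. After microPET scanning the anesthetized rats were killed. Tissues were excised and weighed, and blood was spun for plasma and cell fraction. γ counting with decay correction. Results as SUV (tissue MBq/g × body weight/injected dose).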
# Lung [2] = assay: Biodistribution in 15 mg/kg unlabeled 6,7-dimethoxy-2-(3-(5-methoxy-3,4-dihydronaphthalen-1(2H)-ylidene)propyl)-1,2,3,4-tetrahydroisoquinoline pretreated Wistar rat lung at 13+/-2 MBq, iv after 80 mins; format: ADME, organism-based; set-up: dose 15 mg/kg, route intravenous; conditions: in vivo; outline: as §1
# [3] = Biodistribution in Wistar rat trachea at 11+/-2 MBq, iv after 80 mins; format: ADME, organism-based; conditions: in vivo
# Striatum [4] = assay: Biodistribution in 15 mg/kg unlabeled 6,7-dimethoxy-2-(3-(5-methoxy-3,4-dihydronaphthalen-1(2H)-ylidene)propyl)-1,2,3,4-tetrahydroisoquinoline pretreated Wistar rat striatum at 13+/-2 MBq, iv after 80 mins; format: ADME, organism-based; set-up: dose 15 mg/kg, route intravenous; conditions: in vivo; outline: as §1
# [5] = Biodistribution in 15 mg/kg unlabeled 6,7-dimethoxy-2-(3-(5-methoxy-3,4-dihydronaphthalen-1(2H)-ylidene)propyl)-1,2,3,4-tetrahydroisoquinoline pretreated Wistar rat frontal cortex at 13+/-2 MBq, iv after 80 mins; format: ADME, organism-based; set-up: dose 15 mg/kg, route intravenous; conditions: in vivo; outline: as §1
# Pons = assay: Biodistribution in Wistar rat pons at 11+/-2 MBq, iv after 80 mins; format: ADME, organism-based; conditions: in vivo
# Heart = assay: Biodistribution in 15 mg/kg unlabeled 6,7-dimethoxy-2-(3-(5-methoxy-3,4-dihydronaphthalen-1(2H)-ylidene)propyl)-1,2,3,4-tetrahydroisoquinoline pretreated Wistar rat heart at 13+/-2 MBq, iv after 80 mins; format: ADME, organism-based; set-up: dose 15 mg/kg, route intravenous; conditions: in vivo; outline: as §1
# [6] = Biodistribution in Wistar rat fat at 11+/-2 MBq, iv after 80 mins; format: ADME, organism-based, Adipose tissue; conditions: in vivo
# Outline: (§2)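 Male Wistar rats (12 h light/dark, chow ad libitum) were fitted with a femoral arterial cannula under isoflurane. They were pretreated via tail vein with saline, cyclosporin A (50 mg/kg), or nonradioactive tracer compound (15 mg/kg; 10 mg/mL in saline with 35% ethanol). The 11C tracer was then given via penile vein, followed by 76 min microPET. Animals were then terminated; excised tissues were weighed and gamma-counted with decay correction. Values are SUVs (tissue MBq/g × body weight g / injected MBq).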
# Plasma [7] = assay: Biodistribution in 15 mg/kg unlabeled 6,7-dimethoxy-2-(3-(5-methoxy-3,4-dihydronaphthalen-1(2H)-ylidene)propyl)-1,2,3,4-tetrahydroisoquinoline pretreated Wistar rat plasma at 13+/-2 MBq, iv after 80 mins; format: ADME, organism-based; set-up: dose 15 mg/kg, route intravenous; conditions: in vivo; outline: as §1
# [8] = Biodistribution in 15 mg/kg unlabeled 6,7-dimethoxy-2-(3-(5-methoxy-3,4-dihydronaphthalen-1(2H)-ylidene)propyl)-1,2,3,4-tetrahydroisoquinoline pretreated Wistar rat medulla at 13+/-2 MBq, iv after 80 mins; format: ADME, organism-based, Medulla of organ; set-up: dose 15 mg/kg, route intravenous; conditions: in vivo; outline: as §1
# Plasma [9] = assay: Biodistribution in Wistar rat plasma at 11+/-2 MBq, iv after 80 mins; format: ADME, organism-based; conditions: in vivo
# Outline: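 Male Wistar rats under isoflurane with saline pretreatment via tail vein. Carbon-11 tracer (8–15 MBq, saline-diluted) was given via the penile vein. After the 76 min microPET list-mode scan, the anesthetized animals were killed and blood collected. Plasma was separated by centrifugation (5 min, 1000g), weighed, and gamma-counted with decay correction. Results are given as SUV (tissue MBq/g × body weight/injected dose).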
# Pancreas = assay: Biodistribution in Wistar rat pancreas at 11+/-2 MBq, iv after 80 mins; format: ADME, organism-based; conditions: in vivo; outline: as §2
# [10] = Biodistribution in Wistar rat red blood cells at 11+/-2 MBq, iv after 80 mins; format: ADME, organism-based, Erythrocyte; conditions: in vivo
# Kidney [11] = assay: Biodistribution in Wistar rat kidney at 11+/-2 MBq, iv after 80 mins; format: ADME, organism-based; conditions: in vivo; outline: as §2
# Liver = assay: Biodistribution in Wistar rat liver at 11+/-2 MBq, iv after 80 mins; format: ADME, organism-based; conditions: in vivo; outline: as §2
# Lung [12] = assay: Biodistribution in Wistar rat lung at 11+/-2 MBq, iv after 80 mins; format: ADME, organism-based; conditions: in vivo; outline: as §2
# Plasma [13] = assay: Biodistribution in Wistar rat plasma at 11+/-2 MBq, iv after 60 mins; format: ADME, organism-based; conditions: in vivo, 1 h
# Outline: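 Male Wistar rats under isoflurane with a femoral arterial cannula; saline pretreatment via tail vein. Carbon-11 tracer (8–15 MBq, diluted in saline) injected into the penile vein during microPET. 14 arterial samples were drawn from 15 s to 60 min, plasma was separated by centrifugation, and radioactivity was gamma-counted. Results are given as SUV (tissue MBq/g × body weight/injected dose).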
# Colon = assay: Biodistribution in 15 mg/kg unlabeled 6,7-dimethoxy-2-(3-(5-methoxy-3,4-dihydronaphthalen-1(2H)-ylidene)propyl)-1,2,3,4-tetrahydroisoquinoline pretreated Wistar rat colon at 13+/-2 MBq, iv after 80 mins; format: ADME, organism-based; set-up: dose 15 mg/kg, route intravenous; conditions: in vivo; outline: as §1
# [14] = Biodistribution in Wistar rat entorhinal cortex at 11+/-2 MBq, iv after 80 mins; format: ADME, organism-based; conditions: in vivo; outline: as §2
# Duodenum [15] = assay: Biodistribution in 15 mg/kg unlabeled 6,7-dimethoxy-2-(3-(5-methoxy-3,4-dihydronaphthalen-1(2H)-ylidene)propyl)-1,2,3,4-tetrahydroisoquinoline pretreated Wistar rat duodenum at 13+/-2 MBq, iv after 80 mins; format: ADME, organism-based; set-up: dose 15 mg/kg, route intravenous; conditions: in vivo; outline: as §1
# Ileum [16] = assay: Biodistribution in Wistar rat ileum at 11+/-2 MBq, iv after 80 mins; format: ADME, organism-based; conditions: in vivo; outline: as §2
# [17] = Biodistribution in Wistar rat medulla at 11+/-2 MBq, iv after 80 mins; format: ADME, organism-based, Medulla of organ; conditions: in vivo; outline: as §2
# [18] = Biodistribution in 15 mg/kg unlabeled 6,7-dimethoxy-2-(3-(5-methoxy-3,4-dihydronaphthalen-1(2H)-ylidene)propyl)-1,2,3,4-tetrahydroisoquinoline pretreated Wistar rat amygdala at 13+/-2 MBq, iv after 80 mins; format: ADME, organism-based; set-up: dose 15 mg/kg, route intravenous; conditions: in vivo; outline: as §1
# Brain = assay: Biodistribution in 15 mg/kg unlabeled 6,7-dimethoxy-2-(3-(5-methoxy-3,4-dihydronaphthalen-1(2H)-ylidene)propyl)-1,2,3,4-tetrahydroisoquinoline pretreated Wistar rat brain at 13+/-2 MBq, iv after 56 mins; format: ADME, organism-based; set-up: dose 15 mg/kg, route intravenous; conditions: in vivo
# Outline: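 Male Wistar rats given saline or unlabeled compound (15 mg/kg, 10 mg/mL in saline with 35% ethanol) via tail vein. [11C] tracer then given via penile vein. Dynamic microPET under anesthesia, with a 3D ROI drawn over the whole brain. SUV taken from the time-activity curve (frames 4×60 s, 3×120 s, 4×300 s, 3×600 s), assuming a density of 1 g/mL. Mean ± SEM.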
# Striatum [19] = assay: Biodistribution in Wistar rat striatum at 11+/-2 MBq, iv after 80 mins; format: ADME, organism-based; conditions: in vivo
# [20] = Biodistribution in Wistar rat amygdala at 11+/-2 MBq, iv after 80 mins; format: ADME, organism-based; conditions: in vivo
# Duodenum [21] = assay: Biodistribution in Wistar rat duodenum at 11+/-2 MBq, iv after 80 mins; format: ADME, organism-based; conditions: in vivo; outline: as §2
# Kidney [22] = assay: Biodistribution in 15 mg/kg unlabeled 6,7-dimethoxy-2-(3-(5-methoxy-3,4-dihydronaphthalen-1(2H)-ylidene)propyl)-1,2,3,4-tetrahydroisoquinoline pretreated Wistar rat kidney at 13+/-2 MBq, iv after 80 mins; format: ADME, organism-based; set-up: dose 15 mg/kg, route intravenous; conditions: in vivo; outline: as §1
# [23] = Biodistribution in Wistar rat parietal/temporal/occipital cortex at 11+/-2 MBq, iv after 80 mins; format: ADME, organism-based; conditions: in vivo; outline: as §2
smiles,measurement,setting,value
COc1cc2c(cc1OC)CN(CC/C=C1\CCCc3c(O[11CH3])cccc31)CC2,SUV,Ileum [1],0.91
same,SUV,Lung [2],2.13
same,SUV,[3],1.25
same,SUV,Striatum [4],0.4
same,SUV,[5],0.37
same,SUV,Pons,0.6
same,SUV,Heart,0.68
same,SUV,[6],0.35
same,SUV,Plasma [7],0.56
same,SUV,[8],0.46
same,SUV,Plasma [9],0.49
same,SUV,Pancreas,4.02
same,SUV,[10],0.24
same,SUV,Kidney [11],1.53
same,SUV,Liver,1.75
same,SUV,Lung [12],1.34
same,SUV,Plasma [13],0.49
same,SUV,Colon,0.74
same,SUV,[14],0.55
same,SUV,Duodenum [15],1.01
same,SUV,Ileum [16],1.94
same,SUV,[17],0.46
same,SUV,[18],0.44
same,SUV,Brain,0.68
same,SUV,Striatum [19],0.46
same,SUV,[20],0.65
same,SUV,Duodenum [21],3.06
same,SUV,Kidney [22],1.3
same,SUV,[23],0.65

# Source: ChEMBL document CHEMBL1137781, “Synthesis and preclinical evaluation of novel PET probes for P-glycoprotein function and expression” (J Med Chem, 2009)
